# Reference: ChEMBL document CHEMBL1155077, “Kinesin spindle protein (KSP) inhibitors. 9. Discovery of (2S)-4-(2,5-difluorophenyl)-n-[(3R,4S)-3-fluoro-1-methylpiperidin-4-yl]-2-(hydroxymethyl)-N-methyl-2-phenyl-2,5-dihydro-1H-pyrrole-1-carboxamide (MK-0731) for the treatment of taxane-refractory cancer” (J Med Chem, 2008)
# The source made the active and inactive calls. The rule behind the calls is not given here.
# Columns and labels:
# [1] = Half life in rat at 1 mg/kg, iv; assay type: ADME, organism-based; design: dose 1 mg/kg, route intravenous; details: in vivo
# [2] = target: T1, Kinesin heavy chain isoform 5A (Homo sapiens, UniProt Q12840); experiment: Inhibition of cloned human nKHC
# T1 sequence (Q12840 whole entry): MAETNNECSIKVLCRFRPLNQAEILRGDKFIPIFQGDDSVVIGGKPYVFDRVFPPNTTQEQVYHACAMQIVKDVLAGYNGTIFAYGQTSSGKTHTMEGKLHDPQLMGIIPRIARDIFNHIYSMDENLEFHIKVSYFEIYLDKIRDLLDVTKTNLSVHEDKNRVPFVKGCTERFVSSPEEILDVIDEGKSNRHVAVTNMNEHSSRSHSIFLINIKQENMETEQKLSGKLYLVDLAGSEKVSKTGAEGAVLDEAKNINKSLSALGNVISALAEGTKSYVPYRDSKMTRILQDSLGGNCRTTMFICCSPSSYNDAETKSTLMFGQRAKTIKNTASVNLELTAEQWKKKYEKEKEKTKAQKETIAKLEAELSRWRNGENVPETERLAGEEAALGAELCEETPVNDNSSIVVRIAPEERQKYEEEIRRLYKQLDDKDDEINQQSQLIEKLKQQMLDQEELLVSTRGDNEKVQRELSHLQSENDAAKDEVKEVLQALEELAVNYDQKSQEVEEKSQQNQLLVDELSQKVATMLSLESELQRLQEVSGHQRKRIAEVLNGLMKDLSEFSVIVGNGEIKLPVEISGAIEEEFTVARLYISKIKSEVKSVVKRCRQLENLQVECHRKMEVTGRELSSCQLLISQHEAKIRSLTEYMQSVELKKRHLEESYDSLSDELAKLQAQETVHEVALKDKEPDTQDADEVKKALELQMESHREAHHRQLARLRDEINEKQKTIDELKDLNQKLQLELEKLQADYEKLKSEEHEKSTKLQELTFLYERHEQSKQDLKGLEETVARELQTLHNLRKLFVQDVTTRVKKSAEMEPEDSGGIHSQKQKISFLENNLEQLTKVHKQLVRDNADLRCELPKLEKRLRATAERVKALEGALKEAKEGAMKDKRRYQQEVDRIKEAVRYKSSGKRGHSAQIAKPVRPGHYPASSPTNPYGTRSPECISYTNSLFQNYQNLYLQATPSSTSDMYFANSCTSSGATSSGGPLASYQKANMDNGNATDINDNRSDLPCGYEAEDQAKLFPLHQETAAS
# [3] = Half life in dog at 0.4 mg/kg, iv; assay type: ADME, organism-based, Canis lupus familiaris; design: dose 0.4 mg/kg, route intravenous; details: in vivo
# KB-v = experiment: Inhibition of tumor growth in human KB-v cells expressing MDR1 xenografted clr:NU/NU-nuBR mouse assessed as change in tumor volume at 20 mg/kg, ip administered qd x 5 dosing schedule relative to control; assay type: functional, organism-based; design: dose 20 mg/kg
# Method in brief: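 Nude mice bearing contralateral sc KB-3-1 (2.5 million) and KB-v-1 (9 million) flank tumors, 250-500 mm³ at day 13-14, groups of 10-12. Paclitaxel 20 mg/kg/day ip in ethanol/Cremophor/saline (10:10:80), qd × 5. Volumes by calipers, (W² × L)/2, change from initial; % T/C versus control.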
# [4] = Half life in rhesus monkey at 0.4 mg/kg, iv; assay type: ADME, organism-based, Macaca mulatta; design: dose 0.4 mg/kg, route intravenous; details: in vivo
# [5] = Toxicity in clr:NU/NU-nuBR mouse assessed as maximum tolerated dose after 24 hrs; assay type: organism-based; details: in vivo
# Method in brief: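 Naive, non-xenografted mice, in a large cohort. Drug was given by continuous delivery from subcutaneously implanted osmotic minipumps over 24 h. The maximum tolerated dose was set with survival as the end point, and peripheral blood counts were followed to assess myelosuppression.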
# [6] = target: T2, Kinesin-like protein KIF2C (Homo sapiens, UniProt Q99661); experiment: Inhibition of cloned human MCAK
# T2 sequence (Q99661 whole entry): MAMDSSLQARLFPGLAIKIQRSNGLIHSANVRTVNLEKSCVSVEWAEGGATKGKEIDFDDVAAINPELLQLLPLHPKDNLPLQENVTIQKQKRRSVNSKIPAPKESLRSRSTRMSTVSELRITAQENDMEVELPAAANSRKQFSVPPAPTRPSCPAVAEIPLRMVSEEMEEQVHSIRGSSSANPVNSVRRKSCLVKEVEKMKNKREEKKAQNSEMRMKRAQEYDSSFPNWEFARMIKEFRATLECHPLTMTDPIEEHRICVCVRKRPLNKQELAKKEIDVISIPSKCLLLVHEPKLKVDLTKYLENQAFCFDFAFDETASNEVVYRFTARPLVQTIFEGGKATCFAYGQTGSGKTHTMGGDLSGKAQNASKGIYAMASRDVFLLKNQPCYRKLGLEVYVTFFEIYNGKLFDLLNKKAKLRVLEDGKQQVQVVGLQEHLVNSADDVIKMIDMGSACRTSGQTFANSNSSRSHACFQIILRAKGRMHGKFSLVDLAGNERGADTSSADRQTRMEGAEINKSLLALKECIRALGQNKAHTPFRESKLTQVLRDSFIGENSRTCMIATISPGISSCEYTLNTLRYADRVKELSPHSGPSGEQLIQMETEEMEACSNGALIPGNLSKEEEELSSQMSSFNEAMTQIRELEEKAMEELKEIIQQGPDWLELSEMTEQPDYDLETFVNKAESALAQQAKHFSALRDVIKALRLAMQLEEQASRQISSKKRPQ
compound,measurement,setting,value
CN1CC[C@H](N(C)C(=O)N2CC(c3cc(F)ccc3F)=C[C@@]2(CO)c2ccccc2)[C@H](F)C1,half-life,[1],1 h
same,IC50,[2],> 50 µM
same,half-life,[3],2 h
same,Activity,KB-v,inactive
same,half-life,[4],1 h
same,MTD at 24 h,[5],12 mg/kg
same,IC50,[6],> 50 µM
